Measured values as given in ChEMBL document CHEMBL4219021, “Discovery of a Small-Molecule Degrader of Bromodomain and Extra-Terminal (BET) Proteins with Picomolar Cellular Potencies and Capable of Achieving Tumor Regression” (J Med Chem, 2018).
The source made the active and inactive calls. The rule behind the calls is not given here.

Key:
[1] = biological target: T1, Protein cereblon/Bromodomain-containing protein 3/Cullin-4A (Homo sapiens) (UniProt Q15059+Q96SW2+Q13619); experiment: Induction of cereblon/cullin 4A-mediated BRD3 degradation in human RS4:11 cells at 1 nM after 3 hrs in presence of proteosome inhibitor MG-132 by Western blot method; format: cell-based
T1 sequence (Q13619 whole entry, looked up): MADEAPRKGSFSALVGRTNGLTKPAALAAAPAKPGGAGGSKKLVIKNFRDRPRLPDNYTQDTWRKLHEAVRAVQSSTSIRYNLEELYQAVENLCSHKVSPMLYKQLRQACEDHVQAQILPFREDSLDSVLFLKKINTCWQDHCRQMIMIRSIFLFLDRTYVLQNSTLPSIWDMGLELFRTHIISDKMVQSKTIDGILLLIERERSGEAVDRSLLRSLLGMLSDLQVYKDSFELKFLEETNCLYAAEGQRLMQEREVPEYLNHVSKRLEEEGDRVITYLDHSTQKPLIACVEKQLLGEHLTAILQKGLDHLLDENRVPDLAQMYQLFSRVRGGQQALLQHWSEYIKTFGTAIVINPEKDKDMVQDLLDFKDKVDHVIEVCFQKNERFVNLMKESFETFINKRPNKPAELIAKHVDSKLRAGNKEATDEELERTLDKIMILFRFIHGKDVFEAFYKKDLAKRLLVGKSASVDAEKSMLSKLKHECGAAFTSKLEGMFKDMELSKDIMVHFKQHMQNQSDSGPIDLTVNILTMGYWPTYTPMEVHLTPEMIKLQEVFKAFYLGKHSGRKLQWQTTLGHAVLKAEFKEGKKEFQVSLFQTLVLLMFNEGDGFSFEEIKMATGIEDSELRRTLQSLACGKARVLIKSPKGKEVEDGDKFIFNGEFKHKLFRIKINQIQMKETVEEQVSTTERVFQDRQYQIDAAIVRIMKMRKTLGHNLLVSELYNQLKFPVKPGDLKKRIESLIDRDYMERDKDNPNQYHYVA
T1 sequence (Q15059 whole entry, looked up): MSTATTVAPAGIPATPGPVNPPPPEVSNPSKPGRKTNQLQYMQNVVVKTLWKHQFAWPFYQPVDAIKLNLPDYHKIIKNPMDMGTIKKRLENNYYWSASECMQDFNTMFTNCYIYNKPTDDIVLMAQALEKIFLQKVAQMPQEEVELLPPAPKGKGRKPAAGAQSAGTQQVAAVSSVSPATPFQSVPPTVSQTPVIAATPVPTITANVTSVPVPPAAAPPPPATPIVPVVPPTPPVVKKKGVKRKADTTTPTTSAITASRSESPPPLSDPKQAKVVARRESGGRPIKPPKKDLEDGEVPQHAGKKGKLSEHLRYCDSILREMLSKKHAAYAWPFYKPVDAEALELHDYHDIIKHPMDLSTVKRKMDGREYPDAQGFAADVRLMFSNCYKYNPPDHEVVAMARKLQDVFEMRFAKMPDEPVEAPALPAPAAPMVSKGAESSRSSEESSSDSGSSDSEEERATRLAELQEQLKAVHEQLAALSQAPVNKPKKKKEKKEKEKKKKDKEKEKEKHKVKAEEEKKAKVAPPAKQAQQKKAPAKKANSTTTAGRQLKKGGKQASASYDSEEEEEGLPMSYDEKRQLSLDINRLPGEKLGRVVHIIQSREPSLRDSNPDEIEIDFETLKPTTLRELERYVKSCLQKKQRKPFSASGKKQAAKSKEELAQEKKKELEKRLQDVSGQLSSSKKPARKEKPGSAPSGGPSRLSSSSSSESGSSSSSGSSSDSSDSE
T1 sequence (Q96SW2 whole entry, looked up): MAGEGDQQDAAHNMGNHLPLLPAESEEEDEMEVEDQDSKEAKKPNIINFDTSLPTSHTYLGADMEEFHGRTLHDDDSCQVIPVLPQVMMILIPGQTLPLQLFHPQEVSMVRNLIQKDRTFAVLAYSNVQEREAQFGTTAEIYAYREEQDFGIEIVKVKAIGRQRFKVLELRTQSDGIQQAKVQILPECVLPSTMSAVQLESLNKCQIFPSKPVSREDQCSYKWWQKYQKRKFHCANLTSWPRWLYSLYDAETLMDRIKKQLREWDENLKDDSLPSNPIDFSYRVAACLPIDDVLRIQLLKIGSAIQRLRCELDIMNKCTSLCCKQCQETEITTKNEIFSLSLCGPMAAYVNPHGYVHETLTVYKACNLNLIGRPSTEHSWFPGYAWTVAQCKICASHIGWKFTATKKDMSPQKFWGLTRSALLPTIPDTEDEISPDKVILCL

[2] = biological target: T1, Protein cereblon/Bromodomain-containing protein 3/Cullin-4A (Homo sapiens); experiment: Induction of cereblon/cullin 4A-mediated BRD3 degradation in human RS4:11 cells at 1 nM after 3 hrs in presence of NAE inhibitor MLN4924 by Western blot method; format: cell-based
[3] = biological target: T1, Protein cereblon/Bromodomain-containing protein 3/Cullin-4A (Homo sapiens); experiment: Induction of cereblon/cullin 4A-mediated BRD3 degradation in human RS4:11 cells at 1 nM after 3 hrs in presence of cereblon inhibitor lenalidomide by Western blot method; format: cell-based
[4] = biological target: T2, Protein cereblon/Bromodomain-containing protein 4/Cullin-4A (Homo sapiens) (UniProt O60885+Q96SW2+Q13619); experiment: Induction of cereblon/cullin 4A-mediated BRD4 degradation in human RS4:11 cells at 1 nM after 3 hrs in presence of cereblon inhibitor lenalidomide by Western blot method; format: cell-based
RS4-11 [5] = experiment: Antitumor activity against human RS4:11 cells xenografted in SCID mouse assessed as tumor growth regression at 5 mg/kg, iv […] administered every other day three times per week for 3 weeks relative to control; format: functional
In short: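 SCID mice given 5×10⁶ RS4;11 cells in 50% Matrigel subcutaneously on the dorsal side, one tumor per mouse. Randomized at ~100 mm³, then dosed 5 mg/kg iv every other day, three times a week for 3 weeks. Tumors measured by caliper 2–3 times/week, V = LW²/2. Body weight recorded 2–3 times/week and daily toxicity checks made.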

[6] = biological target: T2, Protein cereblon/Bromodomain-containing protein 4/Cullin-4A (Homo sapiens); experiment: Induction of cereblon/cullin 4A-mediated BRD4 degradation in human RS4:11 cells at 1 nM after 3 hrs in presence of NAE inhibitor MLN4924 by Western blot method; format: cell-based
[7] = biological target: T3, Protein cereblon/Bromodomain-containing protein 2/Cullin-4A (Homo sapiens) (UniProt P25440+Q96SW2+Q13619); experiment: Induction of cereblon/cullin 4A-mediated BRD2 degradation in human RS4:11 cells at 1 nM after 3 hrs in presence of cereblon inhibitor lenalidomide by Western blot method; format: cell-based
T3 sequence (P25440 whole entry, looked up): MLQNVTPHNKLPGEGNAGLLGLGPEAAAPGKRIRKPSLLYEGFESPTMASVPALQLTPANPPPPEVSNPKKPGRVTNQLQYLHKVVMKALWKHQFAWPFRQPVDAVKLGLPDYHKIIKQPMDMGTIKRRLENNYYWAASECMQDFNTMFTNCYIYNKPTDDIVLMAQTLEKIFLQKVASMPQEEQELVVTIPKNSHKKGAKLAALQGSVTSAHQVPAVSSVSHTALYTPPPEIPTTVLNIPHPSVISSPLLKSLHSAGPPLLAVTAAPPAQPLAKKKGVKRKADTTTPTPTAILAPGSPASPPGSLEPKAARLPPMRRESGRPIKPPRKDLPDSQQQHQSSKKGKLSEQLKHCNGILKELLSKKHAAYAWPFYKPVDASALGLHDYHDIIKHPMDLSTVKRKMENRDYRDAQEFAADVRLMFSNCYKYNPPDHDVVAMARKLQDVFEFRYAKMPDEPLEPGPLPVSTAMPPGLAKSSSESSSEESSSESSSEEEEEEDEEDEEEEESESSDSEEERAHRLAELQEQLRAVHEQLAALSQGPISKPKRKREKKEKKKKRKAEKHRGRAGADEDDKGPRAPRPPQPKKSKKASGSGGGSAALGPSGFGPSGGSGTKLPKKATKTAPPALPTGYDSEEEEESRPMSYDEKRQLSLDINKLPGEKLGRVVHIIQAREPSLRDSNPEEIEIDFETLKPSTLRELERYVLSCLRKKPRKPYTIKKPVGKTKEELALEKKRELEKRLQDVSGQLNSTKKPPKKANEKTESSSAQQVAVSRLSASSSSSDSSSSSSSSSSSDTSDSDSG
T3 sequence (Q13619 whole entry, looked up): as the sequence (Q13619 whole entry, looked up) above
T3 sequence (Q96SW2 whole entry, looked up): as the sequence (Q96SW2 whole entry, looked up) above

[8] = Drug metabolism in mouse liver microsomes assessed as N-butyl-4-(3-cyclopropyl-1-ethyl-1H-pyrazol-5-ylamino)-7-(3,5-dimethylisoxazol-4-yl)-6-methoxy-9H-pyrimido[4,5-b]indole-2-carboxamide formation at 10 uM after 20 to 40 mins in presence of beta-NADPH […]; format: ADME, microsome
[9] = biological target: T2, Protein cereblon/Bromodomain-containing protein 4/Cullin-4A (Homo sapiens); experiment: Induction of cereblon/cullin 4A-mediated BRD4 degradation in human RS4:11 cells at 1 nM after 3 hrs in presence of proteosome inhibitor MG-132 by Western blot method; format: cell-based
Mus musculus [10] = experiment: In vivo induction of cereblon/cullin 4A-mediated BRD4 degradation in tumor of SCID mouse xenografted with human RS4:11 cells at 5 mg/kg, iv administered as single dose measured after 24 hrs by Western blot method; format: functional, organism-based
In short: (§1)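 SCID mice bearing subcutaneous RS4;11 tumors received a single 5 mg/kg iv dose. Sacrificed at 1, 3, 6 and 24 h, with vehicle controls at 6 h, two mice per time point. Tumors ground in liquid nitrogen and lysed in CHAPS buffer, then immunoblotted for BRD2/3/4, c-Myc, PARP/cleaved PARP and caspase-3/cleaved caspase-3. Actin served as loading control.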

RS4-11 [11] = experiment: Induction of cell cycle arrest in human RS4:11 cells after 24 hrs by propidium iodide staining based flow cytometry; format: functional
In short: (§2)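 RS4;11 or MOLM-13 cells treated with compound for 24 h, then analyzed by flow cytometry. Cell cycle read by propidium iodide staining and apoptosis by annexin V/propidium iodide staining.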

[12] = biological target: T2, Protein cereblon/Bromodomain-containing protein 4/Cullin-4A (Homo sapiens); experiment: Induction of cereblon/cullin 4A-mediated BRD4 degradation in human RS4:11 cells at 1 nM after 3 hrs in presence of BET inhibitor 4-((3-Cyclopropyl-1-ethyl-1H-pyrazol-5-yl)amino)-7-(3,5-dimethylisoxazol-4-yl)-6-methoxy-N-methyl-9H-pyrimido[4,5-b]-indole-2-carboxamide by Western blot method; format: cell-based
[13] = Drug metabolism in mouse liver microsomes assessed as metabolite m1 formation at 10 uM after 20 to 40 mins in presence of beta-NADPH […]; format: ADME, microsome
[14] = biological target: T2, Protein cereblon/Bromodomain-containing protein 4/Cullin-4A (Homo sapiens); experiment: Induction of cereblon/cullin 4A-mediated BRD4 degradation in human RS4:11 cells after 3 hrs by Western blot method; format: cell-based
In short: (§3)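 Western blot of RS4;11 cells (2 × 10⁶ cells/well) in RPMI 1640 with 10% FBS, 37 °C, 5% CO₂, used within three months of thawing. Compound exposure was 3 h or 24 h at the indicated concentrations. Cells were lysed in RIPA with protease inhibitors, and BRD2, BRD3 and BRD4 were detected with specific antibodies, with GAPDH as loading control.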

Mus musculus [15] = experiment: In vivo induction of cereblon/cullin 4A-mediated BRD2 degradation in tumor of SCID mouse xenografted with human RS4:11 cells at 5 mg/kg, iv administered as single dose measured after 24 hrs by Western blot method; format: functional, organism-based; in short: as §1
[16] = biological target: T2, Protein cereblon/Bromodomain-containing protein 4/Cullin-4A (Homo sapiens); experiment: Induction of cereblon/cullin 4A-mediated BRD4 degradation in human RS4:11 cells at 0.03 nM after 24 hrs by Western blot method; format: cell-based; in short: as §3
[17] = Drug metabolism in mouse liver microsomes assessed as metabolite m2 formation at 10 uM after 20 to 40 mins in presence of beta-NADPH […]; format: ADME, microsome
[18] = Drug metabolism in mouse liver microsomes assessed as 4-(3-cyclopropyl-1H-pyrazol-5-ylamino)-7-(3,5-dimethylisoxazol-4-yl)-N-(5-(2-(2,6-dioxopiperidin-3-yl)-1-oxoisoindolin-4-yl)pentyl)-6-methoxy-9H-pyrimido[4,5-b]indole-2-carboxamide formation at 10 uM after 20 to 40 mins in presence of beta-NADPH […]; format: ADME, microsome
[19] = biological target: T3, Protein cereblon/Bromodomain-containing protein 2/Cullin-4A (Homo sapiens); experiment: Induction of cereblon/cullin 4A-mediated BRD2 degradation in human RS4:11 cells at 1 nM after 3 hrs in presence of proteosome inhibitor MG-132 by Western blot method; format: cell-based
[20] = biological target: T1, Protein cereblon/Bromodomain-containing protein 3/Cullin-4A (Homo sapiens); experiment: Induction of cereblon/cullin 4A-mediated BRD3 degradation in human RS4:11 cells at 0.1 nM after 24 hrs by Western blot method; format: cell-based; in short: as §3
[21] = biological target: T3, Protein cereblon/Bromodomain-containing protein 2/Cullin-4A (Homo sapiens); experiment: Induction of cereblon/cullin 4A-mediated BRD2 degradation in human RS4:11 cells at 1 nM after 3 hrs in presence of BET inhibitor 4-((3-Cyclopropyl-1-ethyl-1H-pyrazol-5-yl)amino)-7-(3,5-dimethylisoxazol-4-yl)-6-methoxy-N-methyl-9H-pyrimido[4,5-b]-indole-2-carboxamide by Western blot method; format: cell-based
Homo sapiens = species: Homo sapiens; experiment: Induction of cereblon/cullin 4A-mediated BET degradation in human RS4:11 cells assessed as downregulation of c-myc protein level at 0.1 nM after 24 hrs by Western blot method; format: cell-based
In short: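 RS4;11 cells (2 × 10⁶/well) treated for 24 h at the indicated concentrations. Lysed in RIPA with protease inhibitors and immunoblotted for BRD2, BRD3, BRD4, c-Myc and PARP, with GAPDH as loading control.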

Mus musculus [22] = experiment: In vivo induction of cereblon/cullin 4A-mediated BRD3 degradation in tumor of SCID mouse xenografted with human RS4:11 cells at 5 mg/kg, iv administered as single dose measured after 24 hrs by Western blot method; format: functional, organism-based; in short: as §1
MOLM-13 = experiment: Induction of apoptosis in human MOLM13 cells at 3 to 10 nM after 24 hrs by Annexin-V/propidium iodide staining based flow cytometry; format: functional, cell-based; in short: as §2

Activity [1]: inactive
Activity [2]: inactive
Activity [3]: inactive
Activity [4]: inactive
Activity [6]: inactive
Activity [7]: inactive
Drug metabolism [8]: Metabolite_Detected
Activity [9]: inactive
Activity [12]: inactive
Drug metabolism [13]: Metabolite_Detected
Activity [14]: Dose-dependent effect
Activity [16]: Active
Drug metabolism [17]: Metabolite_Detected
Drug metabolism [18]: Metabolite_Detected
Activity [19]: inactive
Activity [20]: Active
Activity [21]: inactive
SMILES: CCn1nc(C2CC2)cc1Nc1nc(C(=O)NCCCCCc2cccc3c2CN(C2CCC(=O)NC2=O)C3=O)nc2[nH]c3cc(-c4c(C)noc4C)c(OC)cc3c12 (centres undefined)
Activity (RS4-11 [5]): >90%
Activity (Mus musculus [10]): Active
Activity (RS4-11 [11]): Dose-dependent effect
Activity (Mus musculus [15]): Active
Activity (Homo sapiens): Active
Activity (Mus musculus [22]): Active
Activity (MOLM-13): Active
